Test results reported in ChEMBL document CHEMBL4152390, “Discovery of the First-in-Class Dual Histone Deacetylase-Proteasome Inhibitor” (J Med Chem, 2018).
Activity calls are given as the source filed them. No cut-off for these calls is given here.

Experiments:
SEM cells [1] = test: Inhibition of HDAC6/chymotrypsin-like activity of 20S proteasome in human SEM cells assessed as increase in ATF6 protein expression at 0.1 to 10 uM after 18 hrs by Western blot assay; type: cell-based
How it was run: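 Cells treated 18 h at indicated concentrations; lysates analysed by western blot for heat shock (Grp94, HSP70, HSP40, HSP27), UPR (BIP, ATF4, ATF6, pJNK) and autophagy (LC3B, p62) proteins.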

[2] = Cytotoxicity against human BCP-ALL cells derived from patient 2 after 72 hrs by CellTiter-Glo luminescent cell viability assay; type: functional, cell-based
How it was run: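 Compounds dispensed digitally at increasing concentrations, 50 nM–25 μM; viability read by CellTiter-Glo luminescence after 72 h. Raw data normalized to controls, IC50 from sigmoid dose curve by non-linear regression. Patient samples: primary cells from newly diagnosed or relapsed patients, cultured in stem cell expansion or mononuclear cell medium.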

SEM cells [3] = test: Induction of apoptosis in human SEM cells at IC50 to 2 times IC50 after 48 hrs by annexin V/propidium iodide staining-based FACS analysis relative to control; type: functional
How it was run: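 After 48 h treatment at IC50 or 2x IC50, cells double-stained with annexin V and PI and analysed by FACS. Cells scored as living, early apoptotic (annexin V+), late apoptotic (both+) or necrotic (PI+).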

[4] = biological target: T1, Proteasome Macropain subunit MB1 (Homo sapiens, UniProt P28074); test: Inhibition of chymotrypsin-like activity of 20S proteasome in human SEM cells using Suc-LLVY aminoluciferin as substrate after 2 hrs by proteasome-Glo assay; type: cell-based
T1 sequence (P28074 whole entry): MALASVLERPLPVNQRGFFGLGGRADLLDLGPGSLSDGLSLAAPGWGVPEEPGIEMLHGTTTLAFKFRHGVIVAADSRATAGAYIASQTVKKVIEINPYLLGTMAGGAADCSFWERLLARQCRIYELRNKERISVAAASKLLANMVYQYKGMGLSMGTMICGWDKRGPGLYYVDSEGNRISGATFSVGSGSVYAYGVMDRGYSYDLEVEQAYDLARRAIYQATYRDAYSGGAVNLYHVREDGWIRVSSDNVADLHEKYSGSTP

Homo sapiens = species on record: Homo sapiens; test: Inhibition of HDAC6/chymotrypsin-like activity of 20S proteasome in human HL60 cells assessed as increase in cleaved PARP expression at 0.1 to 10 uM after 24 hrs by immunoblot assay; type: cell-based
How it was run: (§1)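 Cells exposed for 24 h at indicated concentrations; lysates immunoblotted for acetyl-α-tubulin, acetyl-histone H3, PARP, with GAPDH as loading control.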

[5] = biological target: T2, Protein deacetylase HDAC6 (Homo sapiens) (UniProt Q9UBN7); test: Inhibition of HDAC6 in human HL60 cells assessed as increase in acetyl-histone H3 expression at 0.1 to 10 uM after 24 hrs by immunoblot assay; type: cell-based; how it was run: as §1
T2 sequence (whole entry): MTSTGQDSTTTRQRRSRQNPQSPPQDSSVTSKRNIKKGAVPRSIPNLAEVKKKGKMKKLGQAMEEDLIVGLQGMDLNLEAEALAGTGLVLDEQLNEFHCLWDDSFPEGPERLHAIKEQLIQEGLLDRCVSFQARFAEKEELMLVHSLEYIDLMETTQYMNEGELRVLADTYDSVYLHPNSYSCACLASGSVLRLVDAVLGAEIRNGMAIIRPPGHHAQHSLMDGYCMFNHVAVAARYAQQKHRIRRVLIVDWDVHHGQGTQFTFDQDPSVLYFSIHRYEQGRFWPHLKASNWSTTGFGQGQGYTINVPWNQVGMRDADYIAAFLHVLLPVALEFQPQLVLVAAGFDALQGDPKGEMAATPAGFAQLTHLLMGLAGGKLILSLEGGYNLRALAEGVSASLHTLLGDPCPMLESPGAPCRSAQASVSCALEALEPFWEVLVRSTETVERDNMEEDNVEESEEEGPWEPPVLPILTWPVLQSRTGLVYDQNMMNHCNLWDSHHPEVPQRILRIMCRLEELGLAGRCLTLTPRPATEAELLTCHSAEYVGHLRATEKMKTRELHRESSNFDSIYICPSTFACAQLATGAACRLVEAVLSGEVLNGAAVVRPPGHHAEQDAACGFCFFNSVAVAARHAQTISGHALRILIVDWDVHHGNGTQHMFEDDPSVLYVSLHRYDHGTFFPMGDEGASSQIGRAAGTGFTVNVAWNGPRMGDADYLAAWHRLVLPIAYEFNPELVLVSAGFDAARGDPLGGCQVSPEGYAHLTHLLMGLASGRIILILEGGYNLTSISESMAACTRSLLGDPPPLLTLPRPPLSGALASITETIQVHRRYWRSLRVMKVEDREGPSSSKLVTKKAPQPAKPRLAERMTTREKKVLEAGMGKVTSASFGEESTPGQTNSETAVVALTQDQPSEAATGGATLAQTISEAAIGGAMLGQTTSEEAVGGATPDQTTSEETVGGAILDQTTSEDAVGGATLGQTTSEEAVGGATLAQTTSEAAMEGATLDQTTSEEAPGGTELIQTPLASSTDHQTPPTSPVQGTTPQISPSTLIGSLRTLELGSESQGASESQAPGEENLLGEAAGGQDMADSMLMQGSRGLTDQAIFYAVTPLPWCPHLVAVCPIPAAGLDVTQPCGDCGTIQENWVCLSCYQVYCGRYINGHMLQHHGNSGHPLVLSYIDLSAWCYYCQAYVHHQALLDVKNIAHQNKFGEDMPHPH

KCL-22 = test: Cytotoxicity against imatinib-resistant human KCL22 cells after 72 hrs by CellTiter-Glo luminescent cell viability assay; type: functional, cell-based; conditions: KCL-22, 72 h
How it was run: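 Inhibitors dispensed in increasing concentrations (50 nM–25 μM) and cells exposed 72 h. Viability read by ATP-dependent luminescence (CellTiter-Glo). Raw data normalized to controls. IC50 obtained by sigmoid dose–response fit with non-linear regression.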

[6] = biological target: T2, Protein deacetylase HDAC6 (Homo sapiens); test: Inhibition of HDAC6 in imatinib-resistant human SUP-B15 cells assessed as increase in acetyl-histone H3 expression at 0.1 to 10 uM after 24 hrs by immunoblot assay; type: cell-based; how it was run: as §1
SEM cells [7] = test: Cell cycle arrest in human SEM cells assessed as accumulation at S phase after 48 hrs by propidium iodide staining-based FACS analysis; type: functional
Histone deacetylase 1 = Histone deacetylase 1 (Homo sapiens, UniProt Q13547); test: Inhibition of C-terminal FLAG-His-tagged full length recombinant human HDAC1 expressed in Sf21 insect cells using RHKK(Ac)AMC as substrate by fluorescence-based assay
Sequence of Histone deacetylase 1 (Q13547 whole entry): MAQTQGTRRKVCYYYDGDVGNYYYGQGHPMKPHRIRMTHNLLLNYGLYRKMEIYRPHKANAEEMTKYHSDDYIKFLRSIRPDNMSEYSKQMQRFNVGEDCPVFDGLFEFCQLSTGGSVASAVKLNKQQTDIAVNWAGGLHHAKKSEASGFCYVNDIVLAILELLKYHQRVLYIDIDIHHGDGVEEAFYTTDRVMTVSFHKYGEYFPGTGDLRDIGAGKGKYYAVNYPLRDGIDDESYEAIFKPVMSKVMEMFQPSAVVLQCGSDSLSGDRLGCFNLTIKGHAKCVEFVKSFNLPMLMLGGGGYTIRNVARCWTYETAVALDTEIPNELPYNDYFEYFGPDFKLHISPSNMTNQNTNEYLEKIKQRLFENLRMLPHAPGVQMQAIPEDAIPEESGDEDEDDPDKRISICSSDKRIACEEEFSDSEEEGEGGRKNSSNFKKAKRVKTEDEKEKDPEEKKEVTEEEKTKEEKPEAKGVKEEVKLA

[8] = biological target: T2, Protein deacetylase HDAC6 (Homo sapiens); test: Inhibition of HDAC6 in human SEM cells assessed as increase in acetyl-histone H3 expression at 0.1 to 10 uM after 24 hrs by immunoblot assay; type: cell-based; how it was run: as §1
SUP-B15 = test: Cytotoxicity against imatinib-resistant human SUP-B15 cells after 72 hrs by CellTiter-Glo luminescent cell viability assay; type: functional, cell-based; conditions: SUP-B15, 72 h
[9] = Cytotoxicity against human BCP-ALL cells derived from patient 3 after 72 hrs by CellTiter-Glo luminescent cell viability assay; type: functional, cell-based

## C[C@H](NC(=O)[C@H](CC(=O)NCC(C)(C)C)NC(=O)c1ccc(C(=O)NO)cc1)C(=O)NCc1ccccc1
SEM cells [1]
  inhibition: Active
[2]
  IC50: 1840 nM
SEM cells [3]
  fold change (FC): 5
[4]
  IC50: 394 nM
Homo sapiens
  inhibition: Active
[5]
  inhibition: Active
KCL-22
  IC50: 2580 nM
[6]
  inhibition: Active
SEM cells [7]
  Activity: Dose-dependent effect
Histone deacetylase 1
  IC50: 6900 nM
[8]
  inhibition: Active
SUP-B15
  IC50: 1830 nM
[9]
  IC50: 5230 nM
